Published values collected from several papers.
Each line is one published result; the experiments were not run side by side.
IPMK: Inositol polyphosphate multikinase (IPMK, Homo sapiens, UniProt Q8NFU5)
ALDH3A1: Aldehyde dehydrogenase, dimeric NADP-preferring (ALDH3A1, Homo sapiens, UniProt P30838)
rep main protease: Replicase polyprotein 1ab, main protease (rep, Porcine epidemic diarrhea virus, UniProt P0C6Y4)
PTGS1: Prostaglandin G/H synthase 1 (PTGS1, Ovis aries, UniProt P05979)
rep papain-like protease: Replicase polyprotein 1ab, papain-like protease (rep, Porcine epidemic diarrhea virus, UniProt P0C6Y4)
MAP2K2: Dual specificity mitogen-activated protein kinase kinase 2 (MAP2K2, Homo sapiens, UniProt P36507)

With `COc1cccc(CNc2nc(NC3CCN(Cc4ccccc4)CC3)c3nc[nH]c3n2)c1` the IC50 was 2 µM (IPMK; enzyme activity, inhibitor).
With `Nc1ncnc2c1ncn2[C@@H]1C(F)=C(CO)[C@@H](O)[C@H]1O` the IC50 was 0.15 µM (Adenosylhomocysteinase (AHCY, Homo sapiens, UniProt P23526); enzyme activity, inhibitor).
For `OC[C@H]1O[C@@H](Oc2ccc(O)c3cccc(O)c23)[C@H](O)[C@@H](O)[C@@H]1O`, the IC50 was < 10 µM (ALDH3A1; enzyme activity, inhibitor, fluorescence).
For `C=C1CC/C=C(\C)CC[C@@H]2[C@@H]1CC2(C)C`, the IC50 was 0.587 µM (Transient receptor potential cation channel subfamily V member 1, non-phosphorylated (TRPV1, Homo sapiens, UniProt Q8NER1); ion current, patch clamp).
`CC(=O)Oc1cccc(C(=O)NCc2cc(O)c(O)c(Br)c2)c1C` has an IC50 of 7.35 µM (rep main protease; enzyme activity, inhibitor, FRET).
`N=C(N)c1ccc2nc(-c3cc(CC(=O)N[C@@H](CC(=O)O)C(=O)O)cc(-c4cc(S(N)(=O)=O)ccc4O)c3O)[nH]c2c1` gave an IC50 of 0.035 µM (Coagulation factor VII (F7, Homo sapiens, UniProt P08709); enzyme activity, inhibitor).
For `COCCNc1nc(NCc2cccc(-c3ccc(OC)cc3)c2)nc2[nH]cnc12`, the IC50 was 38 µM (IPMK; enzyme activity, inhibitor).
`COc1ccc(N2CCN(Cc3cn4c(-c5ccc(Br)cc5)nnc4s3)CC2)cc1` has an IC50 of ~0.518 µM (Aifm2 (Mus musculus, UniProt Q8BUE4, A354T/L360F); enzyme activity, inhibitor, absorbance).
`O=C(NCc1cc(O)c(O)c(Br)c1)c1nccs1` gave an IC50 of 2.52 µM (rep main protease; enzyme activity, inhibitor, FRET).
For `Cc1ccc(S(=O)(=O)[N](Nc2ccc([N+](=O)[O-])cc2[N+](=O)[O-])[Sn]([Cl])[Cl])cc1`, the IC50 was 45.9 µM (PTGS1; enzyme activity, inhibitor).
The IC50 of `O=C1Nc2ccc(I)cc2/C1=C/c1cc(Br)c(O)c(Br)c1` is reported as 1.13 µM (Mitogen-activated protein kinase kinase kinase 20 (MAP3K20, Homo sapiens, UniProt Q9NYL2); enzyme activity, inhibitor).
`Cn1c(C(=O)NCc2cc(O)c(O)c(Br)c2)cc2ccccc21` gave an IC50 of 8.08 µM (rep papain-like protease; enzyme activity, inhibitor, FRET).
`NS(=O)(=O)c1ccc(-n2nc(C(=O)NN=Cc3ccccc3O)cc2-c2ccccc2)cc1` has an IC50 of 3.91 µM (PTGS1; enzyme activity, inhibitor).
With `CCC(C(=O)NCc1cc(O)c(O)c(Br)c1)c1ccccc1` (stereo not shown) the IC50 was 10.6 µM (rep papain-like protease; enzyme activity, inhibitor, FRET).
`CC(=NNC(=O)c1cc(-c2ccccc2)n(-c2ccc(S(N)(=O)=O)cc2)n1)c1ccc(C)cc1` has an IC50 of 3.32 µM (PTGS1; enzyme activity, inhibitor).
With `O=C(Nc1ccc(-c2ccccc2)cc1)c1cnn(-c2ccc([N+](=O)[O-])cc2)c1C(F)(F)F` the IC50 was 5.91 µM (PTGS1; enzyme activity, inhibitor).
With `O=C(NCc1cc(O)c(O)c(Br)c1)c1ccco1` the IC50 was 12.2 µM (rep main protease; enzyme activity, inhibitor, FRET).
The IC50 of `CC#CC(=O)N[C@H]1CCCN(c2c(F)cc(C(N)=O)c3[nH]c(C)c(C)c23)C1` is reported as > 5 µM (MAP2K2; enzyme activity, inhibitor).
With `NC(=O)c1nnn(Cc2cc(Cl)c(C(=O)c3ccc(Cl)cc3)c(Cl)c2)c1N` the IC50 was 7.98 µM (D(1A) dopamine receptor (DRD1, Homo sapiens, UniProt P21728); cAMP, antagonist).
For `COCCNc1nc(NCc2cccc(C(=O)Oc3ccc(OC)cc3)c2)nc2[nH]cnc12`, the IC50 was 14 µM (IPMK; enzyme activity, inhibitor).
`O=C(NCc1cc(O)c(O)c(Br)c1)c1cccc(C(F)(F)F)c1` gave an IC50 of 1.95 µM (rep papain-like protease; enzyme activity, inhibitor, FRET).
`COc1nc2ccc(Br)cc2cc1[C@@H](c1ccccc1)[C@@](O)(CCN(C)C)c1cccc2ccccc12` gave an IC50 of < 10 µM (ALDH3A1; enzyme activity, inhibitor, fluorescence).
`COc1ccc(C=NNC(=O)c2cc(-c3ccccc3)n(-c3ccc(S(N)(=O)=O)cc3)n2)cc1OC` has an IC50 of 9.78 µM (PTGS1; enzyme activity, inhibitor).
With `CN(C)c1ccc(C(=O)NCc2cc(O)c(O)c(Br)c2)cc1` the IC50 was 7.61 µM (rep main protease; enzyme activity, inhibitor, FRET).
The IC50 of `NS(=O)(=O)c1ccc(-n2nc(-c3nnc(CCl)o3)cc2-c2ccccc2)cc1` is reported as 6.72 µM (PTGS1; enzyme activity, inhibitor).
`O=C(NCc1cc(O)c(O)c(Br)c1)N1CCCC1` gave an IC50 of 2.88 µM (rep main protease; enzyme activity, inhibitor, FRET).
`NS(=O)(=O)c1ccc(-n2nc(C(=O)NN3C(=O)c4ccccc4C3=O)cc2-c2ccccc2)cc1` gave an IC50 of 6.72 µM (PTGS1; enzyme activity, inhibitor).
With `CC#CC(=O)N1CC[C@@H](n2c(=O)n(-c3ccc(Oc4ccccc4)cc3)c3c(N)ncnc32)C1` the IC50 was > 5 µM (MAP2K2; enzyme activity, inhibitor).
